This note sets out measurements from ChEMBL document CHEMBL1123914, “6-Methylergoline-8-carboxylic acid esters as serotonin antagonists: N1-substituent effects on 5HT2 receptor affinity” (J Med Chem, 1987).

T1 sequence (P08909 whole entry, looked up): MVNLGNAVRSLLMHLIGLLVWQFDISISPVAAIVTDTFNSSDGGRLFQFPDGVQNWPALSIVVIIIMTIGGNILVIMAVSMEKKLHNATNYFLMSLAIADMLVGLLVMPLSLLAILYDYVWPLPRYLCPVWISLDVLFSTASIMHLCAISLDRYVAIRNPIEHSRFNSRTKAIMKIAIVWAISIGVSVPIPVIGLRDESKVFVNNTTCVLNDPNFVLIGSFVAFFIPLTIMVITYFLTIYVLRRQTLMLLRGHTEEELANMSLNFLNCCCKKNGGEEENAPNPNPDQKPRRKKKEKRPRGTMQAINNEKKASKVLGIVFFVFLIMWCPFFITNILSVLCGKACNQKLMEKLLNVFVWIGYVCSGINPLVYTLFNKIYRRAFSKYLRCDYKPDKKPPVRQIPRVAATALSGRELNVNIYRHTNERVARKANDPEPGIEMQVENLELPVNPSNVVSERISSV
T1 sequence (P14842 whole entry, looked up): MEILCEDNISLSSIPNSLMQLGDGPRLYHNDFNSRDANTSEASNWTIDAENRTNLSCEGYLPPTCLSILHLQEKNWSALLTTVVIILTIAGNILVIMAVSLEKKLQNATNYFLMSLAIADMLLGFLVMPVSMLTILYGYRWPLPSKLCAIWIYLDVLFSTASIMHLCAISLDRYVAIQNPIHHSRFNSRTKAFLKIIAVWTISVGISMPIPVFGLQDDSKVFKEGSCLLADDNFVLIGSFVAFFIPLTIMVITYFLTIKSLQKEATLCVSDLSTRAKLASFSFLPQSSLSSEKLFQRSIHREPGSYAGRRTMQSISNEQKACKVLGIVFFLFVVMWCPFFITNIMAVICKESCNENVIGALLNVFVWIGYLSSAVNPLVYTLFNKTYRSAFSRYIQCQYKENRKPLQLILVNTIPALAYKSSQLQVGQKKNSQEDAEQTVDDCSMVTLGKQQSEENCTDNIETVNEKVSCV
T1 sequence (P30994 whole entry, looked up): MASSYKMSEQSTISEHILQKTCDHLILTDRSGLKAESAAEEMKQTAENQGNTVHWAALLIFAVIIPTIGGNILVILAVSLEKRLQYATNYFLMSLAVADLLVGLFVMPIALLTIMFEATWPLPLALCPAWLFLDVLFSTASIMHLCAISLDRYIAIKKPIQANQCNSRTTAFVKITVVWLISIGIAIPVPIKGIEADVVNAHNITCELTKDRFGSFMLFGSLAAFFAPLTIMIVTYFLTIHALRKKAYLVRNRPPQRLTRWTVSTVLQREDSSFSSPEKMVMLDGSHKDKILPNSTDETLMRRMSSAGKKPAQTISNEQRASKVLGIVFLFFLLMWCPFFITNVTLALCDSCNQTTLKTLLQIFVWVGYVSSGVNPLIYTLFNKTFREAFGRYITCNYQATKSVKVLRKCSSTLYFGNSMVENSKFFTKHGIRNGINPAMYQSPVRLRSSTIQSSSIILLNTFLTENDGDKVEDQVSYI

One assay concerns the target T1, Serotonin 2 (5-HT2) receptor (Rattus norvegicus) (UniProt P30994+P08909+P14842). As to the kind of experiment: Affinity towards 5-hydroxytryptamine 2 receptor by measuring its ability to antagonize serotonin-induced contractions in the rat jugular vein. An outline of the steps:
(§1)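 Rat external jugular vein rings, cannulated and mounted between two L-shaped needles on a force transducer in Krebs bicarbonate buffer. Tissues equilibrated 1–2 h. After control cumulative serotonin contraction curves, vessels were incubated with antagonist for 1 h and the serotonin curves repeated. K_B = [B]/(dose ratio − 1), where dose ratio is agonist ED50 with antagonist over control ED50. Reported as −log K_B.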
Regarding `CCn1cc2c3c(cccc31)C1CC(C(=O)OC)CN(C)C1C2` (stereo not given), the -Log KB is 8.12.
`CCCn1cc2c3c(cccc31)C1CC(C(=O)OC(C)C(C)O)CN(C)C1C2` (stereo not given) gave a -Log KB of 8.34.
As to `COC(=O)C1CC2c3cccc4c3c(cn4C(C)C)CC2N(C)C1` (stereo not given), the -Log KB is 8.29.
In the case of `COC(=O)C1CC2c3cccc4c3c(cn4C)CC2N(C)C1` (stereo not given), the -Log KB was found to be 8.23.
`CN1CC(C(=O)OCCO)CC2c3cccc4c3c(cn4Cc3ccccc3)CC21` (stereo not given) had a -Log KB of 8.12.
In the case of `CC(O)C(C)OC(=O)C1CC2c3cccc4c3c(cn4C)CC2N(C)C1` (stereo not given), the -Log KB was 9.26.
On to `COC(=O)C1CC2c3cccc4c3c(cn4Cc3ccccc3)CC2N(C)C1` (stereo not given), for which the -Log KB came to 7.64.
On the same count and under the same terms, in the case of `CCCCCCCCn1cc2c3c(cccc31)C1CC(C(=O)OC(C)C(C)O)CN(C)C1C2` (stereo not given) it was less than 7; in that of `COC(=O)C1CC2c3cccc4c3c(cn4CC(C)C)CC2N(C)C1` (stereo not given), 7.57.
On the same count and under the same terms, the figure for `CN1CC(C(=O)OCCO)CC2c3cccc4c3c(cn4C)CC21` (stereo not given) is 8.63; for `CCc1c(C)n(C(C)C)c2ccc(N(C)C)cc12` it is 7.28; for `CC(O)C(C)OC(=O)C1CC2c3cccc4[nH]cc(c34)CC2N(C)C1` (stereo not given) it is 8.42.
The same measure, in the same setting: in the case of `COC(=O)C1CC2c3cccc4[nH]cc(c34)CC2N(C)C1` (stereo not given) it was 8.1; in that of `CCn1cc2c3c(cccc31)C1CC(C(=O)OC(C)C(C)O)CN(C)C1C2` (stereo not given), 8.9; in that of `CCc1c(C)[nH]c2ccc(N(C)C)cc12`, 4.93.
`C=CCn1cc2c3c(cccc31)C1CC(C(=O)OC)CN(C)C1C2` (stereo not given) came in with a -Log KB of 7.89.
The same measure, in the same setting: the figure for `CC(C)Cn1cc2c3c(cccc31)C1CC(C(=O)OCCO)CN(C)C1C2` (stereo not given) is 7.42.
Turning to `CC(O)C(C)OC(=O)C1CC2c3cccc4c3c(cn4C(C)C)CC2N(C)C1` (stereo not given), the -Log KB worked out at 9.76.
Molecule `CCc1c(C)n(CC)c2ccc(N(C)C)cc12` returned a -Log KB of 6.45.
On the same count and under the same terms, the figure for `CN1CC(C(=O)OCCO)CC2c3cccc4[nH]cc(c34)CC21` (stereo not given) is 7.62; for `CC(C)Cn1cc2c3c(cccc31)C1CC(C(=O)OC(C)C(C)O)CN(C)C1C2` (stereo not given) it is 7.53; for `CC(O)C(C)OC(=O)C1CC2c3cccc4c3c(cn4C3CCCCCC3)CC2N(C)C1` (stereo not given) it is 7.45.
As for `C=CCn1cc2c3c(cccc31)C1CC(C(=O)OCCO)CN(C)C1C2` (stereo not given), the -Log KB came to 8.17.
In turn, `CCc1c(C)n(C)c2ccc(N(C)C)cc12` gave a -Log KB of 6.51.
Take `CC(O)C(C)OC(=O)C1CC2c3cccc4c3c(cn4Cc3ccccc3)CC2N(C)C1` (stereo not given): the -Log KB was 7.37.
Same read-out and setting: the figure for `CCCn1cc2c3c(cccc31)C1CC(C(=O)OC)CN(C)C1C2` (stereo not given) is 7.72; for `CC(C)n1cc2c3c(cccc31)C1CC(C(=O)OCCO)CN(C)C1C2` (stereo not given) it is 9.13.

The target of the next assay is T1, Serotonin 2 (5-HT2) receptor (Rattus norvegicus). As to the kind of experiment: Affinity towards 5-hydroxytryptamine 2 receptor by measuring its ability to antagonize serotonin-induced contractions in the rat jugular vein; no appreciable 5-HT2 receptor affinity. In outline: as §1
As for `CCC(CC)n1cc2c3c(cccc31)C1CC(C(=O)OC(C)C(C)O)CN(C)C1C2` (stereo not given), the -Log KB is less than 7.
In turn, `CCC(CC)n1cc2c3c(cccc31)C1CC(C(=O)OC)CN(C)C1C2` (stereo not given) had a -Log KB of less than 7.
In turn, `CC(O)C(C)OC(=O)C1CC2c3cccc4c3c(cn4C3CCCC3)CC2N(C)C1` (stereo not given) yielded a -Log KB of less than 7.
